In ChEMBL document CHEMBL4813992, “Ring closure strategy leads to potent RIPK3 inhibitors” (Eur J Med Chem, 2021):
pEC50, pIC50, pKd: −log10 of the molar value. The source made the active and inactive calls. The rule behind the calls is not given here.

Tests used:
HT-29 [1] = test: Anti-necroptotic activity in human HT-29 cells assessed as inhibition of TNFalpha/Z-VAD-fmk (TSZ)-induced necroptosis by measuring increase in cell viability by celltiter-glo luminescent cell viability assay; type: functional, cell-based
In short: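 HT-29 cells or MEFs were pretreated with compound or DMSO for 1 h, then stimulated with TNF (20 ng/mL), Smac mimetic (100 nM) and z-VAD. Viability was read as ATP level by CellTiter-Glo (24 h per methods; 40 h per legends). EC50 is the geometric mean of at least two runs ± SEM.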

[2] = biological target: Receptor-interacting serine/threonine-protein kinase 2 (Homo sapiens) (UniProt O43353); test: Inhibition of RIPK2 (unknown origin) at 10 uM
Sequence of Receptor-interacting serine/threonine-protein kinase 2 (Homo sapiens) (O43353 whole entry): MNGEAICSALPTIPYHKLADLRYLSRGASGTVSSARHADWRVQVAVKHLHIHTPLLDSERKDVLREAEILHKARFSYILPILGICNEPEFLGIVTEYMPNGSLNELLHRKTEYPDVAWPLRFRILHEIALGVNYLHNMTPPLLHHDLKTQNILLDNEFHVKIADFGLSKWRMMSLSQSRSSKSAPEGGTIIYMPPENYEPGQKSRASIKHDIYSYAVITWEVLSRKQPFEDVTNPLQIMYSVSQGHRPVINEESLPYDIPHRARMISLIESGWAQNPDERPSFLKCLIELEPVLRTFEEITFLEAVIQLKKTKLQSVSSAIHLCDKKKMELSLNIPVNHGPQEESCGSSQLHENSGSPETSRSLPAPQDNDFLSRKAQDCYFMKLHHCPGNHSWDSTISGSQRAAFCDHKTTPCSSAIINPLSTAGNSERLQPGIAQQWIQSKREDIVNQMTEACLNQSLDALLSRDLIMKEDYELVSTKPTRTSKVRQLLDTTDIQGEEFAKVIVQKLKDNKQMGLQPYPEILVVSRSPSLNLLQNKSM

MEF = test: Anti-necroptotic activity in mouse MEF cells assessed as inhibition of TNFalpha/Smac mimetic/Z-VAD-fmk (TSZ)-induced necroptosis by measuring increase in cell viability by celltiter-glo luminescent cell viability assay
HT-29 [3] = test: Cytotoxicity against human HT-29 cells assessed as cell death at 20 uM by celltiter-glo luminescent cell viability assay; type: cell-based; conditions: ht-29, 20 µM
In short: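 HT-29 cells were given a compound concentration gradient without TSZ stimulation. Viability was read as ATP level by luminescence. Cell death above 30% at 20 µM was scored as significant toxicity.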

Activin receptor type-1B = Activin receptor type-1B (Homo sapiens, UniProt P36896); test: Inhibition of human ALK4 using ATP as substrate incubated for 120 mins by ADP-glo based luminescence assay
Sequence of Activin receptor type-1B (P36896 whole entry): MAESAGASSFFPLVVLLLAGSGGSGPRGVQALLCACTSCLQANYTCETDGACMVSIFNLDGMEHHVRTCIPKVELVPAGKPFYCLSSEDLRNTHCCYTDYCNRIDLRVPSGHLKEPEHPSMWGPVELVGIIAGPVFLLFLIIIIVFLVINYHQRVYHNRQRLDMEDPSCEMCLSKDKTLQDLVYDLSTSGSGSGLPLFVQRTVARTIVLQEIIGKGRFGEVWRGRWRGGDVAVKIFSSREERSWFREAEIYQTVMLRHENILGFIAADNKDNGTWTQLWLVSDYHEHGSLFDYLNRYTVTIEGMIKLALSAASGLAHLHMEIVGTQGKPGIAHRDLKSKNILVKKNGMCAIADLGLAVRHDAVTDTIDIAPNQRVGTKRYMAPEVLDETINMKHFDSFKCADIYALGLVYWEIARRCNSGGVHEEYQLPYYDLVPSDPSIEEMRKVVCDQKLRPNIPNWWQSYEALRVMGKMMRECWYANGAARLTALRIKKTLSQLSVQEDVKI

CDK4/Cyclin D3 = CDK4/Cyclin D3 (Homo sapiens, UniProt P11802); test: Inhibition of CDK4/Cyclin D3 (unknown origin) using FAM-labeled peptide as substrate preincubated for 10 mins followed by substrate addition measured after 60 mins in presence of ATP by caliper mobility shift assay; type: protein-complex assay
Sequence of CDK4/Cyclin D3 (P11802 whole entry): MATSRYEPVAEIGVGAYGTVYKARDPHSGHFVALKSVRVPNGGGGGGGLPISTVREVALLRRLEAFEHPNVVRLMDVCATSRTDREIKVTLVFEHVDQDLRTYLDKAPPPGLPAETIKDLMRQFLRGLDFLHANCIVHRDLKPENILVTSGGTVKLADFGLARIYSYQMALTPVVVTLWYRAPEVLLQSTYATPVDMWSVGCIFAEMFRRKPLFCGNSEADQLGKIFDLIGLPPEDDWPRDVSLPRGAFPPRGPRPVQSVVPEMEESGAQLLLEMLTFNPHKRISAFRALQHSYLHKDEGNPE
Sequence of CDK4/Cyclin D3 (P30281 whole entry, further chain): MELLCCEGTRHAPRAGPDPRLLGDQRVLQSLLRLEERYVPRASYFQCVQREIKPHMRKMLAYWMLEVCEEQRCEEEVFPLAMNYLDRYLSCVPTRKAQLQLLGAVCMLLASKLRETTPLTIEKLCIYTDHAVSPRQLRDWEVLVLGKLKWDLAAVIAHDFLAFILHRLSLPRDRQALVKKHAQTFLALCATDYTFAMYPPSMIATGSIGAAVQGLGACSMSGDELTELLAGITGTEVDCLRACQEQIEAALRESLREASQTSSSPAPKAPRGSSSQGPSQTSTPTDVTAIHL

CYP1A2 = CYP1A2 (Homo sapiens, UniProt P05177); test: Inhibition of CYP1A2 (unknown origin) at 10 uM incubated for 20 mins by LC-MS/MS analysis; type: ADME
CYP2C9 = CYP2C9 (Homo sapiens, UniProt P11712); test: Inhibition of CYP2C9 (unknown origin) at 10 uM incubated for 20 mins by LC-MS/MS analysis; type: ADME
Sequence of CYP2C9 (P11712 whole entry): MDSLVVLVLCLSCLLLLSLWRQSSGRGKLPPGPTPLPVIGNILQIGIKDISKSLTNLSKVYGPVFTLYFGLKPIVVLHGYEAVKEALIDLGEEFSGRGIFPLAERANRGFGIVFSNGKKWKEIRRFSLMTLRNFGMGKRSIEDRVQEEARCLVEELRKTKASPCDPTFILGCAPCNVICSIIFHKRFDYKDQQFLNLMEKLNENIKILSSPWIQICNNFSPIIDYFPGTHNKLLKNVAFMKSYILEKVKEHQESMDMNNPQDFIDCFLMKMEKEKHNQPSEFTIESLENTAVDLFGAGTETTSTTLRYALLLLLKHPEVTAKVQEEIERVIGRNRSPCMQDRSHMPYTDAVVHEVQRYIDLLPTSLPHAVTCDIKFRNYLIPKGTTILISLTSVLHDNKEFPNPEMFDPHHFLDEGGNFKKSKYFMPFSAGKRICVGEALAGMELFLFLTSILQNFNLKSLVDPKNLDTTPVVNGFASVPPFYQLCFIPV

[4] = biological target: Platelet-derived growth factor receptor alpha (Homo sapiens, UniProt P16234); test: Inhibition of PDGFRA (unknown origin) using FAM-labeled peptide as substrate preincubated for 10 mins followed by substrate addition measured after 60 mins in presence of ATP by caliper mobility shift assay
Sequence of Platelet-derived growth factor receptor alpha (P16234 whole entry): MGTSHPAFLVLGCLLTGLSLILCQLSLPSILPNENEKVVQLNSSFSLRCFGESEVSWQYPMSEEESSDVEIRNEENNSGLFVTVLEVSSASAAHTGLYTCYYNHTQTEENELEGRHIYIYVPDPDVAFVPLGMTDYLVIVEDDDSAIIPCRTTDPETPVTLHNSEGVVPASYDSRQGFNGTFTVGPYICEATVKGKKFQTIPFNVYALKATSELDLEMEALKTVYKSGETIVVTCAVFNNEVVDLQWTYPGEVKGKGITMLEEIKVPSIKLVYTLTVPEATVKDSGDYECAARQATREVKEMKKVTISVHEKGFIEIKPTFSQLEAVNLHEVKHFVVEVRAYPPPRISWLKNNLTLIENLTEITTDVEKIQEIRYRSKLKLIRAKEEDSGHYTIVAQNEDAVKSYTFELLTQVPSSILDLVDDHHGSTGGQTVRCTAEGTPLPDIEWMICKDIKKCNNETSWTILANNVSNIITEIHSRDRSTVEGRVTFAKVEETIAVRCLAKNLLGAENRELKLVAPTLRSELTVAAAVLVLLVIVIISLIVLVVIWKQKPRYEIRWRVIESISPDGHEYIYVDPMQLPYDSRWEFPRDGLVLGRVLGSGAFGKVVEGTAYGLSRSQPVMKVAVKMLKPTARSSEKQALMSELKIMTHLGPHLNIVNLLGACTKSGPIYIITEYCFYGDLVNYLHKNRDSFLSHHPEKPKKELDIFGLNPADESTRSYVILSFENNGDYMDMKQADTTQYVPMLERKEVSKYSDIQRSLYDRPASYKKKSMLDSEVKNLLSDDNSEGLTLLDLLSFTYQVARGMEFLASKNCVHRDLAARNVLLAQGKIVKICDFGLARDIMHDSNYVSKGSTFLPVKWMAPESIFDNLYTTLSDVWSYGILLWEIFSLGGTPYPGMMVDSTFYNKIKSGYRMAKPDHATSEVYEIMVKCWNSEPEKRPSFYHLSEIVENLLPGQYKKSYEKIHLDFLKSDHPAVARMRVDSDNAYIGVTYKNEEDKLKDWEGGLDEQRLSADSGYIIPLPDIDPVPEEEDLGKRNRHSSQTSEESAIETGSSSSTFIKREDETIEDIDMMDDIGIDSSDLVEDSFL

[5] = Metabolic stability in human liver microsomes assessed as intrinsic clearance by LC-MS/MS analysis; type: ADME, Microsome
[6] = Apparent permeability of the compound across basolateral to apical side in human Caco-2 cells; type: ADME, cell-based; conditions: read-out: permeability
[7] = biological target: Mixed lineage kinase domain-like protein (Homo sapiens) (UniProt Q8NB16); test: Inhibition of MLKL (unknown origin) polymerization
[8] = biological target: Phosphatidylinositol 4,5-bisphosphate 3-kinase catalytic subunit alpha isoform (Homo sapiens, UniProt P42336); test: Inhibition of human PI3Kalpha using ATP as substrate at 25 uM incubated for 60 mins by ADP-glo based luminescence assay
Mus musculus [9] = test: Antiinflammatory activity in TNFalpha-induced C57BL/6J mouse systemic inflammatory response syndrome model assessed as reduction in IL-6 production in serum at 5 mg/kg, ip measured 4 hrs after TNFalpha stimulation by ELISA; type: functional, organism-based
In short: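 C57BL/6 mice were dosed i.p. at 5 mg/kg in PBS/40% PEG400 about 15 min before i.v. mouse TNFa ([…]). Mice were killed 4 h after TNFa and serum IL-6 was measured by ELISA.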

[10] = Apparent permeability of the compound across apical to basolateral side in human Caco-2 cells; type: ADME, cell-based; conditions: read-out: permeability
[11] = biological target: Receptor-interacting serine/threonine-protein kinase 3 (Homo sapiens, UniProt Q9Y572); test: Binding affinity to human wild type RIPK3 (M1/Q307) expressed in bacterial expression system by Kinomescan method
In short: (§1)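 KINOMEscan competition binding assay. Kinases were expressed as tags on T7 phage grown in E. coli BL21, or produced in HEK-293 cells and DNA-tagged. Kinase, ligand-loaded streptavidin beads and compound were combined in binding buffer (20% SeaBlock, 0.17x PBS, 0.05% Tween 20, 6 mM DTT) for 1 h at room temperature with shaking. Bound kinase was read by qPCR.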

[12] = biological target: Epidermal growth factor receptor (Homo sapiens, UniProt P00533); test: Inhibition of EGFR (unknown origin) using FAM-labeled peptide as substrate preincubated for 10 mins followed by substrate addition measured after 60 mins in presence of ATP by caliper mobility shift assay
Mus musculus [13] = test: Anti-necroptosis activity against TNFalpha-induced C57BL/6J mouse systemic inflammatory response syndrome model assessed as reduction in lethal shock at 5 mg/kg, ip measured after 15 mins; type: functional, organism-based
In short: (§2)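 C57BL/6 mice were given vehicle (sterile PBS with 40% PEG400) or compound at 5 mg/kg i.p. about 15 min before i.v. mouse TNFa ([…]). Body temperature and survival were monitored. Temperature changes are shown as means ± SEM per group.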

[14] = biological target: Receptor-interacting serine/threonine-protein kinase 1 (Homo sapiens, UniProt Q13546); test: Binding affinity to human wild type RIPK1 (M1/K305) expressed in bacterial expression system by Kinomescan method; in short: as §1
[15] = biological target: Receptor-interacting serine/threonine-protein kinase 1 (Homo sapiens) (UniProt Q13546); test: Inhibition of human RIPK1 using ATP and substrate at 10 uM incubated for 120 mins by ADP-glo based luminescence assay
[16] = Protein binding in mouse plasma by LC-MS/MS analysis; type: ADME, cell-free; conditions: read-out: PPB (converted)
[17] = Protein binding in rat plasma by LC-MS/MS analysis; type: ADME, cell-free; conditions: read-out: PPB (converted)
CYP2D6 = CYP2D6 (Homo sapiens, UniProt P10635); test: Inhibition of CYP2D6 (unknown origin) at 10 uM incubated for 20 mins by LC-MS/MS analysis; type: ADME
[18] = Protein binding in human plasma by LC-MS/MS analysis; type: ADME, cell-free; conditions: read-out: PPB (converted)
[19] = biological target: Serine/threonine-protein kinase B-raf (Homo sapiens, UniProt P15056); test: Inhibition of BRAF (unknown origin) in presence of ATP by Lanthascreen TR-FRET assay
[20] = biological target: Serine/threonine-protein kinase mTOR (Homo sapiens, UniProt P42345); test: Inhibition of mTOR (unknown origin) using ATP as substrate after 60 mins by Lance ultra assay
[21] = Metabolic stability in human liver microsomes assessed as half life by LC-MS/MS analysis; type: ADME, Microsome
CYP3A4 [22] = biological target: T1, CYP3A4 (Homo sapiens, UniProt P08684); test: Inhibition of CYP3A4 (unknown origin) at 10 uM using testosterone as substrate incubated for 20 mins by LC-MS/MS analysis; type: ADME; conditions: probe testosterone
T1 sequence (P08684 whole entry): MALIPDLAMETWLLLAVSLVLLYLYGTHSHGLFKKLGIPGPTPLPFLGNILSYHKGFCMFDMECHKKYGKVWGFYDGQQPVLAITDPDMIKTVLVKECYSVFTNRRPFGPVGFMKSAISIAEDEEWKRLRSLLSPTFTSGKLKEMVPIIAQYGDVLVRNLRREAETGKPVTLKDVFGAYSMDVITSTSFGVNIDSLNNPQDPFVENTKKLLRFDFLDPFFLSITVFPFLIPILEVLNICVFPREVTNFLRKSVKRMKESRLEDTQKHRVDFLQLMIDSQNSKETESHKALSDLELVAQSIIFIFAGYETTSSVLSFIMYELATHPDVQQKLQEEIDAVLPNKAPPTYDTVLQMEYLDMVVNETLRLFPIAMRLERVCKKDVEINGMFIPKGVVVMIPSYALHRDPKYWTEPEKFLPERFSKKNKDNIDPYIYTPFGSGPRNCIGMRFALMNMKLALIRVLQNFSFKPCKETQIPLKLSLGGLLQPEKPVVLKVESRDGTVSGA

[23] = biological target: Voltage-gated inwardly rectifying potassium channel KCNH2 (Homo sapiens, UniProt Q12809); test: Inhibition of human ERG expressed in CHO-K1 cells by QPatch - automated patch-clamp technology; type: cell-based
Sequence of Voltage-gated inwardly rectifying potassium channel KCNH2 (Q12809 whole entry): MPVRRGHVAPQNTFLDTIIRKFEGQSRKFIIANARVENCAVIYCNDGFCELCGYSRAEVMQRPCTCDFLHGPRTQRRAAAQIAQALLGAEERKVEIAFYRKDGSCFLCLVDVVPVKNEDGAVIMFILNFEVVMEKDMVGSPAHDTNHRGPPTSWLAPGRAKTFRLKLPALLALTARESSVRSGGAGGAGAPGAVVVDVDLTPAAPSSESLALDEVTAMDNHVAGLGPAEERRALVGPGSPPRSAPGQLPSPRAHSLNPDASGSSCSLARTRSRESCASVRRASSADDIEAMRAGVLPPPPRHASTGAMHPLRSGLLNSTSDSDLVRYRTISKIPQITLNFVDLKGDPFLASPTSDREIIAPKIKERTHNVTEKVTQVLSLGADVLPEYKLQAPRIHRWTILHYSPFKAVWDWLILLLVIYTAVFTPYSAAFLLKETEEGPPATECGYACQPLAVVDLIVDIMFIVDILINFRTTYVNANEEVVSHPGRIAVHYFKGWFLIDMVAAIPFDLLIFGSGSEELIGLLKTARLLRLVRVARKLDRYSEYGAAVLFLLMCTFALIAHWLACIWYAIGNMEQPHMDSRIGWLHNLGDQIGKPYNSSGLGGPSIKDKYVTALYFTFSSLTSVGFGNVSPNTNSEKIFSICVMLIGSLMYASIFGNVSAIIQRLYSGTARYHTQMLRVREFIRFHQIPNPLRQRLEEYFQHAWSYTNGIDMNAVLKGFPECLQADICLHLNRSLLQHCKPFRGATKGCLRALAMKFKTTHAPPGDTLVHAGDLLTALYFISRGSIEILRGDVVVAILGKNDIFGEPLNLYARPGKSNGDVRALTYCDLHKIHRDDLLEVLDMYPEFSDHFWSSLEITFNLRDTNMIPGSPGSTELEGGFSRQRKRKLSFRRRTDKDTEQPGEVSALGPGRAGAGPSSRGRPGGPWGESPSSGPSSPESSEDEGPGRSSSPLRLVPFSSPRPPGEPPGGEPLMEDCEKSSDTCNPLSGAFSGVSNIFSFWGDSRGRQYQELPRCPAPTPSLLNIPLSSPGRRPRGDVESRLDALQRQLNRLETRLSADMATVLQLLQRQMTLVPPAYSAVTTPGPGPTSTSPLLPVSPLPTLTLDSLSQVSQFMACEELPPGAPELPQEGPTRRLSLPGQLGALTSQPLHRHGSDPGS

Mus musculus [24] = test: Anti-necroptosis activity against TNFalpha-induced C57BL/6J mouse systemic inflammatory response syndrome model assessed as reduction in hypothermia at 5 mg/kg, ip measured after 15 mins; type: functional, organism-based; in short: as §2
CYP2C19 = CYP2C19 (Homo sapiens, UniProt P33261); test: Inhibition of CYP2C19 (unknown origin) at 10 uM incubated for 20 mins by LC-MS/MS analysis; type: ADME
[25] = Metabolic stability in mouse liver microsomes assessed as half life by LC-MS/MS analysis; type: ADME, Microsome
CYP3A4 [26] = biological target: T1, CYP3A4; test: Inhibition of CYP3A4 (unknown origin) at 10 uM using midazolam as substrate incubated for 20 mins by LC-MS/MS analysis; type: ADME; conditions: probe midazolam
[27] = Metabolic stability in mouse liver microsomes assessed as intrinsic clearance by LC-MS/MS analysis; type: ADME, Microsome
[28] = Efflux ratio of apparent permeability across basolateral to apical side over apical to basolateral side in human Caco-2 cells; type: ADME, cell-based

For `C=C1c2cc3nccc(Nc4ccc5scnc5c4)c3cc2S(=O)(=O)C1(C)C`, the pEC50 (HT-29 [1]) was 5.99.

With `CC(C)S(=O)(=O)c1ccc2nccc(Nc3ccc4scnc4c3)c2c1` the pEC50 (HT-29 [1]) was 5.82, the inhibition [2] was “Active” and the pEC50 (MEF) was 5.60.

`CC1(C)C(O)(C2CC2)c2cc3nccc(Nc4ccc5scnc5c4)c3cc2S1(=O)=O` (stereo not drawn) showed a pEC50 (HT-29 [1]) of under 4.70.

With `Cc1n[nH]c(Nc2ccnc3cc4c(cc23)S(=O)(=O)C(C)(C)C4=O)c1C` the pEC50 (HT-29 [1]) was under 4.70.

Work on `CC1(C)C(=O)c2cc3nccc(Nc4cc(O)c(F)cc4F)c3cc2S1(=O)=O` yielded a pEC50 (HT-29 [1]) of 5.99 and an Activity (HT-29 [3]) of over 30%.

In the case of `CC1(CC2CC2)C(=O)c2cc3nccc(Nc4ccc5scnc5c4)c3cc2S1(=O)=O` (stereo not drawn), the pEC50 (HT-29 [1]) was under 4.70.

In the case of `CC1(C)C(O)c2cc3nccc(Nc4ccc5scnc5c4)c3cc2S1(=O)=O` (stereo not drawn), the pEC50 (HT-29 [1]) was 5.66.

In the case of `CC1(C)C(=O)c2cc3nccc(Nc4cc(O)ccc4F)c3cc2S1(=O)=O`, the pEC50 (HT-29 [1]) was 6.48 and the Activity (HT-29 [3]) was over 30%.

`O=S1(=O)CC2(CCCO2)c2cc3nccc(Nc4ccc5scnc5c4)c3cc21` (stereo not drawn) gave a pEC50 (HT-29 [1]) of 5.40.

Compound `O=C(O)c1ccc(-c2nc(-c3ccc4c(c3)OCO4)c(-c3ccccn3)[nH]2)cc1` has a pIC50 (Activin receptor type-1B) of 6.80.

`O=S1(=O)CCc2cc3nccc(Nc4ccc5scnc5c4)c3cc21` gave a pEC50 (HT-29 [1]) of 5.64.

`CC1(C)C(=O)c2cc3nccc(Nc4ccc5scnc5c4)c3cc2S1(=O)=O` gave a pEC50 (HT-29 [1]) of 5.65.

For `CC1COC2(CS(=O)(=O)c3cc4c(Nc5ccc6scnc6c5)ccnc4cc32)O1` (stereo not drawn), the pEC50 (HT-29 [1]) was 5.97.

`O=S1(=O)CC2(COC2)c2cc3nccc(Nc4ccc5scnc5c4)c3cc21` showed a pEC50 (HT-29 [1]) of under 4.70.

Compound `Cc1ccc(O)cc1Nc1ccnc2cc3c(cc12)S(=O)(=O)C(C)(C)C3=O` has a pEC50 (HT-29 [1]) of 6.37 and an Activity (HT-29 [3]) of over 30%.

With `CC1(O)c2cc3nccc(Nc4ccc5scnc5c4)c3cc2S(=O)(=O)C1(C)C` (stereo not drawn) the pEC50 (HT-29 [1]) was under 4.70.

For `O=S1(=O)CC2(OCCO2)c2cc3nccc(Nc4ccc5scnc5c4)c3cc21`, the pIC50 (CDK4/Cyclin D3) was under 5.00, the inhibition at 20 min, 10 µM (CYP1A2) was 37% and the inhibition at 20 min, 10 µM (CYP2C9) was -6.33%. For the same compound, the pIC50 [4] was 6.82, the CLH [5] was 60.5 mL/min/kg and the Papp B→A [6] was 25.3 ×10⁻⁶ cm/s. For the same compound, the pEC50 (HT-29 [1]) was 6.38, the inhibition [7] was “inactive” and the pIC50 [8] was 5.11. For the same compound, the Activity (Mus musculus [9]) was “Active”, the Papp A→B [10] was 35.2 ×10⁻⁶ cm/s and the pKd [11] was 8.14. The pIC50 [12] was under 5.00, the Activity (Mus musculus [13]) was “Active” and the pKd [14] was 5.23. For the same compound, the inhibition [15] was “inactive”, the pIC50 (Activin receptor type-1B) was 5.43 and the fraction unbound [16] was 0.027. It also gave a fraction unbound [17] of 0.013, an inhibition at 20 min, 10 µM (CYP2D6) of -5.26% and a fraction unbound [18] of 0.029. It also gave a pIC50 [19] of 5.87, a pIC50 [20] of under 5.00 and a half-life [21] of 28.8 min. The inhibition at 20 min, 10 µM (CYP3A4 [22]) was 9.6%, the pIC50 [23] was under 4.52 and the inhibition [2] was “Active”. The Activity (Mus musculus [24]) was “Active”, the inhibition at 20 min, 10 µM (CYP2C19) was 19.9% and the half-life [25] was 20.3 min. For the same compound, the pEC50 (MEF) was 6.27, the inhibition at 20 min, 10 µM (CYP3A4 [26]) was -13.7% and the CLH [27] was 269 mL/min/kg. For the same compound, the efflux ratio [28] was 0.72.

For `CC1(C)C(=O)c2cc3nccc(Nc4n[nH]c5ccc(F)cc45)c3cc2S1(=O)=O`, the pEC50 (HT-29 [1]) was under 4.70.

In the case of `CCC1(C)C(=O)c2cc3nccc(Nc4ccc5scnc5c4)c3cc2S1(=O)=O` (stereo not drawn), the pEC50 (HT-29 [1]) was under 4.70.

In the case of `O=C1CS(=O)(=O)c2cc3c(Nc4ccc5scnc5c4)ccnc3cc21`, the pEC50 (HT-29 [1]) was 5.42.
